# Source: ChEMBL document CHEMBL1127606, “HIV-1 reverse transcriptase inhibitor design using artificial neural networks” (1994)
# The source made the active and inactive calls. No cut-off for these calls is given here.
# Experiments:
# [1] = target: Human immunodeficiency virus type 1 reverse transcriptase (Human immunodeficiency virus 1) (UniProt Q72547); test: Inhibition of HIV-1 reverse transcriptase; - = inactive
# MT4 [2] = test: RT activity in culture fluid at 10e-5 concentration of compound was tested on MT-4 cells infected by […]; format: cell-based
# How it was run: (§1)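 RT assay: infected MT-4 cells (H9/IIIB-derived HIV-1, 0.05–0.1 log10 EPCD50 per cell) were cultured 7 days with compound at 10^-4 or 10^-5 M. Reverse transcriptase activity in the culture fluid was measured and expressed as % of untreated infected control.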
# MT4 [3] = test: RT activity in culture fluid at 10e-4 concentration of compound was tested on MT-4 cells infected by […]; format: cell-based; how it was run: as §1
# MT4 [4] = test: Number of infected cells at 10e-4 concentration of compound was tested on MT-4 cells infected by […]; format: functional, Homo sapiens
# How it was run: (§2)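 Infected-cell count: HIV-1 (H9/IIIB-derived fluid, 0.05–0.1 log10 EPCD50 per cell) was used to infect MT-4 lymphocytes, which were then grown 7 days with compound at 10^-4 or 10^-5 M. Cells expressing viral antigens on their surface membranes were scored by indirect immunofluorescence with anti-HIV-1 antibodies, as % of cells.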
# MT4 [5] = test: Content of viable cells at 10e-4 concentration of compound was tested on MT-4 cells infected by […]; format: functional, Homo sapiens
# How it was run: (§3)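 Anti-HIV viable-cell assay: MT-4 lymphocytes infected with cell-free fluid from chronically HIV-1-infected H9/IIIB cultures at 0.05–0.1 log10 EPCD50 per cell. They were cultured 7 days with compound at 10^-4 or 10^-5 M. Viable cells were counted by 0.25% trypan blue exclusion and reported as % viable cells.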
# MT4 [6] = test: Number of infected cells at 10e-5 concentration of compound was tested on MT-4 cells infected by […]; format: functional, Homo sapiens; how it was run: as §2
# MT4 [7] = test: Cytotoxic concentration for 50% death of uninfected MT-4 cell culture
# MT4 [8] = test: Antigen p24 content in culture fluid at 10e-5 concentration of compound was tested on MT-4 cells infected by […]; format: functional, Homo sapiens
# How it was run: (§4)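 p24 assay: MT-4 cultures were infected with HIV-1 from chronically infected H9/IIIB cultures (0.05–0.1 log10 EPCD50 per cell) and held 7 days with compound at 10^-4 or 10^-5 M. Virus production was measured as p24 antigen in culture fluid by immunoenzymatic assay, in ng/mL.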
# MT4 [9] = test: Antigen p24 content in culture fluid at 10e-4 concentration of compound was tested on MT-4 cells infected by […]; format: functional, Homo sapiens; how it was run: as §4
# MT4 [10] = test: Content of viable cells at 10e-5 concentration of compound was tested on MT-4 cells infected by […]; format: functional, Homo sapiens; how it was run: as §3
# MT4 [11] = test: Cytotoxic concentration for 50% death of MT-4 cell culture infected by HIV-1/ IIIB; format: functional, Homo sapiens
structure (smiles),measurement,setting,value
O=c1ccn(C2OC(CO)C(F)C2F)c(=O)[nH]1 (stereo unspecified),Activity,[1],inactive
"Cc1cn([C@@H]2C=CC(O)CO2)c(=O)[nH]c1=O (single isomer, unassigned)",Activity,[1],inactive
"Cc1cn(C2C=C[C@@H](N=[N+]=[N-])CO2)c(=O)[nH]c1=O (single isomer, unassigned)",Activity,[1],inactive
COC(=O)C(NP(=O)(OCC1OC(n2cc(C)c(=O)[nH]c2=O)CC1F)OCC(Cl)(Cl)Cl)C(C)C (stereo unspecified),Activity,[1],inactive
Cc1cn([C@H]2C[C@H](N=[N+]=[N-])[C@@H](CO)O2)c(=O)[nH]c1=O [ZIDOVUDINE],RT activity,MT4 [2],17%
same,RT activity,MT4 [3],19.2%
same,No. of infected cells,MT4 [4],2.9%
same,Viable cells,MT4 [5],78.6%
same,No. of infected cells,MT4 [6],2.1%
same,CTC50,MT4 [7],0.0053 M
same,Antigen p24 content,MT4 [8],0.68 ng/mL
same,Antigen p24 content,MT4 [9],0.82 ng/mL
same,Viable cells,MT4 [10],69.7%
Cc1cn([C@H]2C=C[C@@H](N=[N+]=[N-])[C@@H](CO)O2)c(=O)[nH]c1=O,Activity,[1],inactive
COC(=O)C(Cc1ccccc1)NP(=O)(NC(Cc1ccccc1)C(=O)OC)OCC1OC(n2cc(C)c(=O)[nH]c2=O)CC1F (stereo unspecified),Activity,[1],inactive
CC(=O)N[C@@H]1C=C[C@@H](n2cc(C)c(=O)[nH]c2=O)OC1,Activity,[1],inactive
O=c1ccn(C2OC(CO)CC2F)c(=O)[nH]1 (stereo unspecified),Activity,[1],inactive
CC(=O)O[C@H]1C=C[C@H](n2cc(C)c(=O)[nH]c2=O)O[C@@H]1CO,Activity,[1],inactive
CC(=O)OC[C@H]1O[C@H](n2cc(C)c(=O)[nH]c2=O)C=C[C@@H]1OC(C)=O,Activity,[1],inactive
CCc1cc(CCN2C(=O)c3ccccc3C2=O)c(O)nc1C,Activity,[1],inactive
Cc1cn([C@@H]2O[C@H](CO)C=C2F)c(=O)[nH]c1=O,Activity,[1],inactive
COC1=NC(CC(C)=O)N=C(OC)C1(CC(O)CO)[N+](=O)[O-] (stereo unspecified),RT activity,MT4 [2],82.5%
same,RT activity,MT4 [3],84.3%
same,No. of infected cells,MT4 [4],19.7%
same,Viable cells,MT4 [5],37.3%
same,No. of infected cells,MT4 [6],12.6%
same,CTC50,MT4 [7],0.058 M
same,Antigen p24 content,MT4 [8],1.87 ng/mL
same,Antigen p24 content,MT4 [9],1.92 ng/mL
same,Viable cells,MT4 [10],52.1%
COc1nc(CC(C)=O)nc(OC)c1CC(O)CO (stereo unspecified),CTC50,MT4 [11],78 µM
"Cc1cn(C2C=C[C@H](O)[C@@H](CO)O2)c(=O)[nH]c1=O (single isomer, unassigned)",Activity,[1],inactive
CC(=O)O[C@H]1C=C[C@@H](n2cc(C)c(=O)[nH]c2=O)OC1,Activity,[1],inactive
CC(=O)N[C@@H]1C=C[C@H](n2cc(C)c(=O)[nH]c2=O)O[C@@H]1CO,Activity,[1],inactive
"Cc1cn(C2C=C[C@@H](O)[C@@H](CO)O2)c(=O)[nH]c1=O (single isomer, unassigned)",Activity,[1],inactive
Nc1nc(=O)n(C2OC(CO)CC2F)cc1F (stereo unspecified),Activity,[1],inactive
O=c1ccn(C2OC(CO)C=C2F)c(=O)[nH]1 (stereo unspecified),Activity,[1],inactive
COC(=O)C(C)NP(=O)(OCC1OC(n2cc(C)c(=O)[nH]c2=O)CC1F)OCC(Cl)(Cl)Cl (stereo unspecified),Activity,[1],inactive
Cc1cn([C@@H]2O[C@H](CO)C[C@H]2F)c(=O)[nH]c1=O,Activity,[1],inactive
Cc1cn([C@@H]2O[C@H](CO)[C@@H](N=[N+]=[N-])[C@H]2F)c(=O)[nH]c1=O,Activity,[1],inactive
CC(=O)N[C@@H]1C=C[C@@H](n2cc(C)c(=O)[nH]c2=O)O[C@@H]1CO,Activity,[1],inactive
Cc1cn([C@@H]2C=C[C@@H](N=[N+]=[N-])[C@@H](CO)O2)c(=O)[nH]c1=O,Activity,[1],inactive
COC1=NC(OC)=C([N+](=O)[O-])C(CC(C)=O)N1CC(O)CO (stereo unspecified),RT activity,MT4 [2],18.7%
same,RT activity,MT4 [3],20.9%
same,No. of infected cells,MT4 [4],3.6%
same,Viable cells,MT4 [5],85.1%
same,No. of infected cells,MT4 [6],2.8%
same,CTC50,MT4 [7],0.0466 M
same,Antigen p24 content,MT4 [8],0.77 ng/mL
same,Antigen p24 content,MT4 [9],0.87 ng/mL
same,Viable cells,MT4 [10],83.2%
